“And” between values parts separate entries of the source, which are not always exact repeats. Equal values may be shown once.

Assay [1] is described as follows: Selectivity index is defined as CC25(A3.01 cells) / IC50(A3.01 cells). Type of assay: functional. The method, boiled down:
(§1)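 Selectivity index = CC25/IC50 within each line (A3.01, H9 or PBL). CC25 came from visual grading of mock-infected cells after 7 days. IC50 came from reverse transcriptase activity in infected-cell supernatants after 7 days, with medium and compound changed on day 4.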

Assay [2] in a line: In vitro Cytotoxic concentration in mock-infected A3.01 cells - 100% toxicity. Type of assay: functional, Homo sapiens. In short, it runs like this:
(§2)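 Toxicity was read on mock-infected A3.01, H9 or PBL cells handled alongside the infected ones (3 h mock infection, wash). Compounds were 3-fold serially diluted (AZT 5-fold). Incubation lasted 7 days, with medium and compound changed on day 4. Cytotoxicity was graded by eye from cell morphology and death. […] Single determination.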

A short description of assay [3]: In vitro Cytotoxic concentration in mock-infected A3.01 cells. Type of assay: functional, Homo sapiens. In short, it runs like this: as §2
For assay [4], the system named is MT2. The experiment in a line: In vitro Cytotoxic concentration which destroyed HIV-1 LAV infected MT-2 cells completely. Type of assay: functional, Homo sapiens. In short, it runs like this: (§3)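 MT-2 cells were mock-infected for 3 h at 37 °C in 5% CO2, then washed. Compound was added as serial dilutions (3-fold; AZT 5-fold) and incubated 4 days. Cytotoxicity was counted by trypan blue dye exclusion on a hemocytometer. […] Single determination.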

Assay [5] deals with MT2. The experiment in a line: In vitro Cytotoxic concentration which reduced H 112-2(pre-AZT) infected MT-2 cells by 50 percent. The format is functional, cell-based. Particulars: Homo sapiens. The method, boiled down: (§4)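 MT-2 cells were infected for 3 h at 37 °C in 5% CO2 with HIV-1 LAV or with clinical isolates G762-3, H112-2 (pre-AZT) or G691-2, G910-6p2 (post-AZT), then washed. Serial compound dilutions (3-fold; AZT 5-fold) followed, with 4-day incubation. Virus was measured as p24 core antigen by kit. IC50 = 50% reduction versus control cultures. Single determination.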

Assay [6] can be described thus: In vitro Cytotoxic concentration which reduced HIV-1 LAV infected peripheral blood lymphocytes (PBL) by 25 percent. The format is functional. The method, boiled down: as §2
Assay [7] can be described thus: Selectivity index is defined as CC25(MT2 cells) / […]. Type of assay: functional. In short, it runs like this: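 Selectivity index = CC25/IC50 in MT-2 cells. CC25 came from trypan blue exclusion on mock-infected cells after 4 days. IC50 came from the 50% reduction in p24 antigen in HIV-1 LAV-infected cultures after 4 days.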
The nature of assay [8]: Selectivity index is defined as CC25(H9 cells) / […]. The format is functional. In short, it runs like this:
as §1

Assay [9] relates to MT2. As to the kind of experiment: In vitro Cytotoxic concentration which reduced G 762-3(pre-AZT) infected MT-2 cells by 50 percent. Type of assay: functional, cell-based. Particulars: Homo sapiens. The method, boiled down: as §4
Assay [10] relates to H9. The experiment in a line: In vitro Cytotoxic concentration which reduced HIV-1 LAV infected H9 cells by 50 percent. The format is functional, cell-based. Particulars: Homo sapiens. In short, it runs like this:
(§5)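 Cells (A3.01, H9 or PBL) infected with HIV-1 LAV for 3 h at 37 °C in 5% CO2, then washed free of unadsorbed virus. Test compounds were serially diluted 3-fold and AZT 5-fold. Cultures ran 7 days, with medium and compound renewed on day 4. Reverse transcriptase activity in supernatants gave virus levels. IC50 = concentration cutting virus by 50% versus control cultures. Single determination.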

Assay [11] relates to MT2. As to the kind of experiment: (§6) In vitro Cytotoxic concentration which destroyed HIV-1 LAV infected peripheral blood lymphocytes (PBL) completely. The format is functional, Homo sapiens. In short, it runs like this:
as §2

For assay [12], the system named is MT2. The experiment in a line: In vitro Cytotoxic concentration which reduced G 910-6p2 (post-AZT) infected MT-2 cells by 50 percent. Particulars: Homo sapiens. The format is functional, cell-based. The method, boiled down: as §4
Assay [13] relates to MT2. As to the kind of experiment: In vitro Cytotoxic concentration which reduced HIV-1 LAV infected MT-2 cells by 50 percent. Particulars: Homo sapiens. Type of assay: functional, cell-based. The method, boiled down:
as §4

Assay [14] has as its system H9. The experiment in a line: In vitro Cytotoxic concentration which reduced HIV-1 LAV infected H9 cells by 25 percent. Type of assay: functional, Homo sapiens. The method, boiled down:
as §2

For assay [15], the system named is H9. The experiment in a line: In vitro Cytotoxic concentration which destroyed HIV-1 LAV infected H9 cells completely. The format is functional, Homo sapiens. In short, it runs like this: as §2
In assay [16] the test system is MT2. The experiment in a line: In vitro Cytotoxic concentration which reduced HIV-1 LAV infected MT-2 cells by 25 percent. Type of assay: functional, Homo sapiens. The method, boiled down: as §3
A short description of assay [17]: Selectivity index is defined as CC25(PBLcells) / […]. The format is functional. In short, it runs like this: as §1
Assay [18] in a line: In vitro Cytotoxic concentration which reduced HIV-1 LAV infected peripheral blood lymphocytes by 50 percent. Type of assay: functional. The method, boiled down:
as §5

The test system of assay [19] is MT2. As to the kind of experiment: In vitro Cytotoxic concentration which reduced G 691-2(post-AZT) infected MT-2 cells by 50 percent. Type of assay: functional, cell-based. Particulars: Homo sapiens. The method, boiled down:
as §4

Assay [20] in a line: In vitro cytotoxic concentration for mock-infected cells at which complete destruction of cells was observed. Type of assay: functional. The method, boiled down:
as §2

The nature of assay [21]: In vitro cytotoxic concentration for mock-infected CD4+ T cells at which 25% cells were destroyed. Type of assay: functional, T-cell. The method, boiled down:
as §2

Assay [22] can be described thus: Selectivity index is defined as CC25(A3.01 cells) / IC50(A3.01 cells); selectivity Index = CC25/IC50. Type of assay: functional. The method, boiled down:
as §1

A short description of assay [23]: as §6. Type of assay: functional. In short, it runs like this: as §2

For the compound `[N-]=[N+]=N[C@]1(CO)O[C@@H](n2ccc(N)nc2=O)C[C@@H]1O`, the Selectivity index in assay [1] was determined as 53. This compound also registered a CC100 in assay [2] of 1.9 µM. Besides, the CC25 in assay [3] worked out at 0.21 µM.

On to `Cc1cn([C@H]2CC[C@@](CO)(N=[N+]=[N-])O2)c(=O)[nH]c1=O`, for which, in [2], the CC100 came to 33.3 µM. In assay [3], this compound yielded a CC25 of 11.1 µM.

`Cc1cn([C@H]2CC[C@](CO)(N=[N+]=[N-])O2)c(=O)[nH]c1=O` had a CC100 in assay [2] of 200 µM. In [3], the CC25 was found to be 22 µM.

Compound `[N-]=[N+]=N[C@]1(CO)O[C@@H](n2ccc(=O)[nH]c2=O)[C@H](O)[C@@H]1O` returned a Selectivity index in [1] of over 2.74. Also, the CC100 in [2] is over 200 µM. The same compound showed a CC25 in [3] of over 200 µM.

One may read the IC50 as the point on the concentration scale where inhibition reaches its midpoint. Read a low IC50 as inhibition by little substance. Turning to `Cc1cn([C@H]2C[C@H](O)[C@](CO)(N=[N+]=[N-])O2)c(=O)[nH]c1=O`, the Selectivity index is 800 in assay [1], 140 in [7], 625 in [8] and 125 in [17]. Besides, the CC100 with MT2 [4] is over 500 µM; in assay [2], 200 µM and >200 µM; in the assay with MT2 [11], over 200 µM; in the assay on H9 [15], 667 µM. The IC50 with MT2 [5] amounted to 0.4 µM; in the assay on MT2 [9], 0.43 µM; in the assay on H9 [10], 0.4 µM; in the assay with MT2 [12], 0.52 µM; in the assay on MT2 [13] it was 0.4 µM; in [18], 0.02 µM. The same compound gave an IC50 in the assay with MT2 [19] of 0.34 µM. Besides, the results for the CC25 (in [6]; in the assay with H9 [14]; with MT2 [16]) were 2.5 µM, 25 µM and 56 µM, respectively.

In turn, `Cc1cn(C2C=CC(CO)(N=[N+]=[N-])O2)c(=O)[nH]c1=O` (configuration not stated) yielded a CC100 in assay [2] of 7.4 µM. This compound showed a CC25 in assay [3] of 2.5 µM.

For `[N-]=[N+]=N[C@]1(CO)O[C@@H](N2C=NC3C(=O)N=C(N)N=C32)C[C@@H]1O` (some centres not stated), in assay [1], the Selectivity index is 70. This compound also yielded a CC100 in assay [2] of 1.9 µM. This compound also showed a CC25 in assay [3] of 0.21 µM.

The compound `[N-]=[N+]=N[C@]1(CO)O[C@@H](N2C=NC3C(=O)N=CN=C32)C[C@@H]1O` (some centres not stated) displayed a Selectivity index in assay [1] of under 34. In assay [2], this compound had a CC100 of 200 µM. The compound further returned a CC25 in assay [3] of under 22 µM.

`CO[C@H]1C[C@H](n2cc(C)c(=O)[nH]c2=O)O[C@@]1(CO)N=[N+]=[N-]` yielded a Selectivity index in assay [1] of over 9.8. The compound also registered a CC100 in assay [2] of over 200 µM. The CC25 in [3] is over 200 µM.

`CO[C@]1(CO)O[C@@H](n2cc(C)c(=O)[nH]c2=O)C[C@@H]1O` yielded a Selectivity index in [1] of over 23.6. The CC100 in [2] is over 200 µM. In assay [3], this compound had a CC25 of over 200 µM.

Compound `CO[C@]1(CO)O[C@@H](n2cnc3c(O)nc(N)nc32)C[C@@H]1O` yielded a CC100 in [20] of 67 µM. This compound yielded a CC25 in [21] of 22 µM. In [22], this compound yielded a Selectivity index of 220.

For the compound `CO[C@]1(CO)O[C@@H](n2cnc3c(N)ncnc32)C[C@@H]1O`, in assay [1], the Selectivity index is reported as 64.5. The CC100 in [2] is over 1000 µM. In [3], this compound came in with a CC25 of 1000 µM.

`[N-]=[N+]=N[C@]1(CO)O[C@@H](n2cc(Cl)c(=O)[nH]c2=O)C[C@@H]1O` had a Selectivity index in assay [1] of 17900. This compound also gave a CC100 in assay [2] of over 1000 µM. The same compound showed a CC25 in assay [3] of 1000 µM.

In assay [1], `[N-]=[N+]=N[C@]1(CO)O[C@@H](n2cnc3c(N)ncnc32)C[C@@H]1O` yielded a Selectivity index of 385. This compound came in with a CC100 in assay [2] of over 50 µM. Further, the CC25 in assay [3] was 50 µM.

In assay [1], `[N-]=[N+]=N[C@]1(CO)O[C@@H](n2ccc(=O)[nH]c2=O)C[C@@H]1O` had a Selectivity index of 250. Further, the CC100 in assay [2] was over 200 µM. Further, the CC25 in assay [3] came to 200 µM.

Take `COC1(CO)OC(n2cc(C)c(=O)[nH]c2=O)CC1F` (configuration not stated): the Selectivity index in assay [1] is listed as 125. In assay [2], this compound registered a CC100 of over 400 µM. For the same compound, the CC25 in assay [3] came to 400 µM.

`[N-]=[N+]=N[C@]1(CO)O[C@@H](n2ccc(N)nc2=O)[C@H](O)[C@@H]1O` [4'-AZIDOCYTIDINE] came in with a CC100 in assay [2] of 74.1 µM. Moreover, the CC25 in assay [3] was found to be 8.2 µM.

For the compound `Cc1cn([C@H]2C[C@H](N=[N+]=[N-])[C@@H](CO)O2)c(=O)[nH]c1=O` [ZIDOVUDINE], the CC100 with MT2 [4] was over 500 µM; in [23] it was over 500 µM; in [2], 3300 µM; in the assay with H9 [15], 1200 µM. Further, the IC50 is 0.2 µM in the assay with MT2 [5]; 0.22 µM in the assay on MT2 [9]; 0.03 µM in the assay on H9 [10]; 31 µM in the assay on MT2 [12]; 0.16 µM with MT2 [13]; 0.08 µM in [18]. Also, it took 10 µM to reach half-maximal inhibition with MT2 [19] (IC50). In addition, the CC25 came out at 4 µM in assay [6], 825 µM in assay [3], 44 µM in the assay on H9 [14] and 56 µM in the assay on MT2 [16].

The values are drawn from ChEMBL document CHEMBL1125438, “Synthesis and anti-HIV activity of 4'-azido- and 4'-methoxynucleosides” (J Med Chem, 1992).
